Data published in ChEMBL document CHEMBL3132809, “The structure-activity relationships of L3MBTL3 inhibitors: flexibility of the dimer interface” (Medchemcomm, 2013).

Experiments:
[1] = target: T1, E3 ubiquitin-protein ligase UHRF1 (Homo sapiens, UniProt Q96T88); experiment: Inhibition of UHRF1 tandem tudor domain (121 to 286) (unknown origin) expressed in Escherichia coli BL21 Rosetta DE3 using H3K9Me3 as substrate incubated for 30 mins at room temperature followed by incubation under dark condition for 30 mins by AlphaScreen assay
T1 sequence (Q96T88 whole entry): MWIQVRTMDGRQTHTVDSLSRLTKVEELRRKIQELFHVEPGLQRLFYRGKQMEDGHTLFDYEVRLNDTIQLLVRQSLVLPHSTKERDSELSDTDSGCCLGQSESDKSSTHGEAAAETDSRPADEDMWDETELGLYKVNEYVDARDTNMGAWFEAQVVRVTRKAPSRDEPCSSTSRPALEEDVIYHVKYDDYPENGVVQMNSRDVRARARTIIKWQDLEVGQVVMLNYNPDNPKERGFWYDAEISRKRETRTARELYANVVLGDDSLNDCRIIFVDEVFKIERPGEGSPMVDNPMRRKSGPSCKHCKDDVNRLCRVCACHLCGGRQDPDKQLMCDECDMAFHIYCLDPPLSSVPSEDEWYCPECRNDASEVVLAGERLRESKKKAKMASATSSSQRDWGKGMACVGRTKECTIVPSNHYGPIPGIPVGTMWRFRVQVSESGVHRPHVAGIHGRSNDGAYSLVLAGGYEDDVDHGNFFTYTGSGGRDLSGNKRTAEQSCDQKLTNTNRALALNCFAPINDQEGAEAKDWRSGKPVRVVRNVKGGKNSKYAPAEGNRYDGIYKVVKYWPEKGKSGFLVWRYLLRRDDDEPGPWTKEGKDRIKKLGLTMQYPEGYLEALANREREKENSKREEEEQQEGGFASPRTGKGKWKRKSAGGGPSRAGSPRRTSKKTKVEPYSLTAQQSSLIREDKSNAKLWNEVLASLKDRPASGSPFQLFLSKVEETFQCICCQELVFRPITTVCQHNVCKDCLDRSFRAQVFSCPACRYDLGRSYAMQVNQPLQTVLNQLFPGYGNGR
In short: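 His-tagged domains (53BP1 residues 1485-1611; UHRF1 residues 121-286) expressed in BL21 Rosetta DE3 pLysS with 0.5 mM IPTG induction at 18 °C overnight. Proteins were stored in 25 mM Tris pH 7.5, 150 mM NaCl, 2 mM DTT. Compounds were 3-fold, 20-point dilutions up to 30 μM. […] Streptavidin donor and nickel-chelate acceptor beads were used.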

[2] = target: MBT domain-containing protein 1 (Homo sapiens, UniProt Q05BQ5); experiment: Inhibition of MBTD1 (130 to 566) (unknown origin) expressed in Escherichia coli BL21 Rosetta DE3 using H4K20Me1 as substrate incubated for 30 mins at room temperature followed by incubation under dark condition for 30 mins by AlphaScreen assay
In short: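 MBTD1 residues 130-566 (His-tag vector) was expressed in BL21 Rosetta DE3 pLysS with 0.5 mM IPTG induction at 18 °C overnight. […] Detection used streptavidin donor and nickel-chelate acceptor beads.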

[3] = target: T2, Lethal(3)malignant brain tumor-like protein 3 (Homo sapiens, UniProt Q96JM7); experiment: Inhibition of His-tagged L3MBTL3 (unknown origin) using H4K20Me2 as substrate incubated for 30 mins at room temperature followed by incubation under dark condition for 30 mins by AlphaScreen assay
T2 sequence (Q96JM7 whole entry): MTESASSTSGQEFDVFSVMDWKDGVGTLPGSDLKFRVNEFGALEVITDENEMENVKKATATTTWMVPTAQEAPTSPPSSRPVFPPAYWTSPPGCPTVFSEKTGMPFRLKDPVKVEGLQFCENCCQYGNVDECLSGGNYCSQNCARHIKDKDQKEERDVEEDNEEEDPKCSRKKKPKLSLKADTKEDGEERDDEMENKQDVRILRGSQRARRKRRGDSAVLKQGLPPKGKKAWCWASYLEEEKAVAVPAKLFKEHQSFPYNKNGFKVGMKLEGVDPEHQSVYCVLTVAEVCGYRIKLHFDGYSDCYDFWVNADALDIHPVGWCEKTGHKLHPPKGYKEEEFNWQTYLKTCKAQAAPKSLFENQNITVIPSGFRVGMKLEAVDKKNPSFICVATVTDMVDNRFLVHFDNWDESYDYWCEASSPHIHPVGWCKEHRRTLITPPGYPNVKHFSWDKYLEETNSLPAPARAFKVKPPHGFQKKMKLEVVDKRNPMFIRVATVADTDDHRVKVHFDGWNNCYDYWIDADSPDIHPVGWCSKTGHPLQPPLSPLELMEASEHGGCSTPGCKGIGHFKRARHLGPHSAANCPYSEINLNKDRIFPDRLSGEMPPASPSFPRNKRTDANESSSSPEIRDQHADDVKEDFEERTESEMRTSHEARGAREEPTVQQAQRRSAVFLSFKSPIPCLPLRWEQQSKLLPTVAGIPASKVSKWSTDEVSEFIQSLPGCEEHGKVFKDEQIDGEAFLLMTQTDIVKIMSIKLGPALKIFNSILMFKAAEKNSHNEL

TP53-binding protein 1 = TP53-binding protein 1 (Homo sapiens, UniProt Q12888); experiment: Inhibition of 53BP1 (1485 to 1611) (unknown origin) expressed in Escherichia coli BL21 Rosetta DE3 using H4K20Me2 as substrate incubated for 30 mins at room temperature followed by incubation under dark condition for 30 mins by AlphaScreen assay
[4] = target: Lysine-specific demethylase 5A (Homo sapiens, UniProt P29375); experiment: Inhibition of GST-tagged Jarid1A (unknown origin) using H3K4Me3 as substrate incubated for 30 mins at room temperature followed by incubation under dark condition for 30 mins by AlphaScreen assay
In short: (§1)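 For GST-tagged proteins, GST-acceptor beads were paired with streptavidin donor beads. Compounds were run as 3-fold, 20-point dilutions, highest 30 μM. […] Protein-peptide mix was incubated 30 min at RT, then beads 30 min in the dark at RT, with an EnVision AlphaScreen read.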

PHD finger protein 23 = PHD finger protein 23 (Homo sapiens, UniProt Q9BUL5); experiment: Inhibition of GST-tagged PHF23 (unknown origin) using H3K4Me3 as substrate incubated for 30 mins at room temperature followed by incubation under dark condition for 30 mins by AlphaScreen assay; in short: as §1
[5] = target: T3, Chromobox protein homolog 7 (Homo sapiens, UniProt O95931); experiment: Inhibition of CBX7 (8 to […]) (unknown origin) expressed in Escherichia coli BL21 Rosetta DE3 using H3K9Me3 as substrate incubated for 30 mins at room temperature followed by incubation under dark condition for 30 mins by AlphaScreen assay
T3 sequence (O95931 whole entry): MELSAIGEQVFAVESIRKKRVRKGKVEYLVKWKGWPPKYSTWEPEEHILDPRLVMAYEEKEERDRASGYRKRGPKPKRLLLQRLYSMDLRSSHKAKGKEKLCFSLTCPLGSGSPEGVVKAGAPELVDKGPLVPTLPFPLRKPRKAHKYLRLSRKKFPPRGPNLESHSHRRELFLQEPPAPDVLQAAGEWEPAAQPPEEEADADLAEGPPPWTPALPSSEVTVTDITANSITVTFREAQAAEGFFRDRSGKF

[6] = target: T2, Lethal(3)malignant brain tumor-like protein 3; experiment: Binding affinity to L3MBTL3 (unknown origin) by isothermal titration calorimetric analysis

TP53-binding protein 1, sequence (Q12888 whole entry): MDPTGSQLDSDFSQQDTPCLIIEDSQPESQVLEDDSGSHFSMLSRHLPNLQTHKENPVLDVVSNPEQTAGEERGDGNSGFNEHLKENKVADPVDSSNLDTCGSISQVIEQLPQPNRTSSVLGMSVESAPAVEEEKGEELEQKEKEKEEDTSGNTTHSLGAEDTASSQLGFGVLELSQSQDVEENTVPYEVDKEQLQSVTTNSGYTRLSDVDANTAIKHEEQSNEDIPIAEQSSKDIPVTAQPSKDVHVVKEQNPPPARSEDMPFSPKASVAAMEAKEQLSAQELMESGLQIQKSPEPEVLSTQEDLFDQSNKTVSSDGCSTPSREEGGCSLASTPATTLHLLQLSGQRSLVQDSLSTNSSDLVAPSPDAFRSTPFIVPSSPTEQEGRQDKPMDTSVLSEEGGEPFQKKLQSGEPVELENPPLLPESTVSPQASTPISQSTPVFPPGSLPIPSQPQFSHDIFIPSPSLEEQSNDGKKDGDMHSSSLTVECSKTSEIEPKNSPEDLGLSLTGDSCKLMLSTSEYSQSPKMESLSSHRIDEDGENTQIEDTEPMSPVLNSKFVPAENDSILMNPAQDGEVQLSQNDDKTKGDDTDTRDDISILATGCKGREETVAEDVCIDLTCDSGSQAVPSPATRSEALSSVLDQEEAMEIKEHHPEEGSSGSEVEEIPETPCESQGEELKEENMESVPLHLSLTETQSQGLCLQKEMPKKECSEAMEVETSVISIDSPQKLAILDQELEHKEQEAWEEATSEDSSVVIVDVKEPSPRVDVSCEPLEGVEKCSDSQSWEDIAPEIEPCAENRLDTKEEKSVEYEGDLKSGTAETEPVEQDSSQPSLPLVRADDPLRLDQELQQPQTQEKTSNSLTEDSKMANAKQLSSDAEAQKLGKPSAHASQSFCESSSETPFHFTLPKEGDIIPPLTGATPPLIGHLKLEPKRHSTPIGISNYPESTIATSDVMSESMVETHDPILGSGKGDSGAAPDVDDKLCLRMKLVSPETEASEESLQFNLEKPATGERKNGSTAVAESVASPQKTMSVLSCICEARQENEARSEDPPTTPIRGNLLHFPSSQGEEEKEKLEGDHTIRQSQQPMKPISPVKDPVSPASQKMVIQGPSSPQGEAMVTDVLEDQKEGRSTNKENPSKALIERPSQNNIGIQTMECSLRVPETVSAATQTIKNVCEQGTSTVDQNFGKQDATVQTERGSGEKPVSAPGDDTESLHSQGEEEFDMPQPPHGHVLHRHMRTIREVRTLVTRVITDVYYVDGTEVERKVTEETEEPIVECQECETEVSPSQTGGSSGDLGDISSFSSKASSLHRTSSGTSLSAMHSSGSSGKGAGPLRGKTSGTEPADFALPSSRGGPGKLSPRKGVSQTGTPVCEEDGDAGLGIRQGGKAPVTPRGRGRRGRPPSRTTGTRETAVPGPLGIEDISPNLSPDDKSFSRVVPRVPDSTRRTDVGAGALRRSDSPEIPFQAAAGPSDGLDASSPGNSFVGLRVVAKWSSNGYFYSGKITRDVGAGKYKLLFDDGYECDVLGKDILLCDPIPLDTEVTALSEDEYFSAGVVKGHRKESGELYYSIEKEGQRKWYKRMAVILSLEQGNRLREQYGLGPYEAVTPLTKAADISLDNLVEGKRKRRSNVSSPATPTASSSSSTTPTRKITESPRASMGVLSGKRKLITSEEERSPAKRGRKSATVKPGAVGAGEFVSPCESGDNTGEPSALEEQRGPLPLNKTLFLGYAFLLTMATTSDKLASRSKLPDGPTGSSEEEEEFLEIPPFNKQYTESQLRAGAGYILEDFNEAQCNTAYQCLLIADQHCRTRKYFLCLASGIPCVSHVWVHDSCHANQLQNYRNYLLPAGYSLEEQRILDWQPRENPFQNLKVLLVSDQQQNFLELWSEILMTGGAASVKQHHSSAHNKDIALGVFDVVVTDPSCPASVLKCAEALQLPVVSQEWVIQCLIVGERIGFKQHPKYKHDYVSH
MBT domain-containing protein 1, sequence (Q05BQ5 whole entry, the tested form may be a part): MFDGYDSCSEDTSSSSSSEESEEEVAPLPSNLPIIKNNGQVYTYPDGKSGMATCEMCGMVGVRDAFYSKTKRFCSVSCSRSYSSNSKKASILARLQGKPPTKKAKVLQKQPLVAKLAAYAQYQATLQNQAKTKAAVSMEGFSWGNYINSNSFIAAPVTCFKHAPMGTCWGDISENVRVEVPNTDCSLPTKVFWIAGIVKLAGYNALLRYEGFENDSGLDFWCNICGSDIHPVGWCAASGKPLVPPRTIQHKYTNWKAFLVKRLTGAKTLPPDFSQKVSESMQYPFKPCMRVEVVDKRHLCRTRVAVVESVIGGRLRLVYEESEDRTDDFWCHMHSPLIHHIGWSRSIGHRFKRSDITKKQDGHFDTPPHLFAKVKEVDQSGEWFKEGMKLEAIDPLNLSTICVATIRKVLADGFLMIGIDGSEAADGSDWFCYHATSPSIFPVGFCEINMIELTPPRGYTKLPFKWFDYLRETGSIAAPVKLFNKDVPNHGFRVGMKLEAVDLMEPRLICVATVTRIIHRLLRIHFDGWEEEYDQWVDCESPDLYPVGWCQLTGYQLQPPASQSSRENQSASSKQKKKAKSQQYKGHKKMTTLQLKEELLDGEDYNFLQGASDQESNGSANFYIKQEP
PHD finger protein 23, sequence (Q9BUL5 whole entry): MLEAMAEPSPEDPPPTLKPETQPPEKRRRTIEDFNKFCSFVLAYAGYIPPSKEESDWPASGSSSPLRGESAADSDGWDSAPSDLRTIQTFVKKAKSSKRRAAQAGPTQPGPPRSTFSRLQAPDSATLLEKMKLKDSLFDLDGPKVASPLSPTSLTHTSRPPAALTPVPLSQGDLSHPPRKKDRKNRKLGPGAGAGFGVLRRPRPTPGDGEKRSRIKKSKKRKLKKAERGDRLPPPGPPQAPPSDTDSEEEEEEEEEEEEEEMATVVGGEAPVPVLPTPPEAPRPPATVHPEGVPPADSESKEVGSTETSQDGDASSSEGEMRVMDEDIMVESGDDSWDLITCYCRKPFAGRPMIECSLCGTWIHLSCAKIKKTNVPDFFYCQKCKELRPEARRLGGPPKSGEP
Lysine-specific demethylase 5A, sequence (P29375 whole entry): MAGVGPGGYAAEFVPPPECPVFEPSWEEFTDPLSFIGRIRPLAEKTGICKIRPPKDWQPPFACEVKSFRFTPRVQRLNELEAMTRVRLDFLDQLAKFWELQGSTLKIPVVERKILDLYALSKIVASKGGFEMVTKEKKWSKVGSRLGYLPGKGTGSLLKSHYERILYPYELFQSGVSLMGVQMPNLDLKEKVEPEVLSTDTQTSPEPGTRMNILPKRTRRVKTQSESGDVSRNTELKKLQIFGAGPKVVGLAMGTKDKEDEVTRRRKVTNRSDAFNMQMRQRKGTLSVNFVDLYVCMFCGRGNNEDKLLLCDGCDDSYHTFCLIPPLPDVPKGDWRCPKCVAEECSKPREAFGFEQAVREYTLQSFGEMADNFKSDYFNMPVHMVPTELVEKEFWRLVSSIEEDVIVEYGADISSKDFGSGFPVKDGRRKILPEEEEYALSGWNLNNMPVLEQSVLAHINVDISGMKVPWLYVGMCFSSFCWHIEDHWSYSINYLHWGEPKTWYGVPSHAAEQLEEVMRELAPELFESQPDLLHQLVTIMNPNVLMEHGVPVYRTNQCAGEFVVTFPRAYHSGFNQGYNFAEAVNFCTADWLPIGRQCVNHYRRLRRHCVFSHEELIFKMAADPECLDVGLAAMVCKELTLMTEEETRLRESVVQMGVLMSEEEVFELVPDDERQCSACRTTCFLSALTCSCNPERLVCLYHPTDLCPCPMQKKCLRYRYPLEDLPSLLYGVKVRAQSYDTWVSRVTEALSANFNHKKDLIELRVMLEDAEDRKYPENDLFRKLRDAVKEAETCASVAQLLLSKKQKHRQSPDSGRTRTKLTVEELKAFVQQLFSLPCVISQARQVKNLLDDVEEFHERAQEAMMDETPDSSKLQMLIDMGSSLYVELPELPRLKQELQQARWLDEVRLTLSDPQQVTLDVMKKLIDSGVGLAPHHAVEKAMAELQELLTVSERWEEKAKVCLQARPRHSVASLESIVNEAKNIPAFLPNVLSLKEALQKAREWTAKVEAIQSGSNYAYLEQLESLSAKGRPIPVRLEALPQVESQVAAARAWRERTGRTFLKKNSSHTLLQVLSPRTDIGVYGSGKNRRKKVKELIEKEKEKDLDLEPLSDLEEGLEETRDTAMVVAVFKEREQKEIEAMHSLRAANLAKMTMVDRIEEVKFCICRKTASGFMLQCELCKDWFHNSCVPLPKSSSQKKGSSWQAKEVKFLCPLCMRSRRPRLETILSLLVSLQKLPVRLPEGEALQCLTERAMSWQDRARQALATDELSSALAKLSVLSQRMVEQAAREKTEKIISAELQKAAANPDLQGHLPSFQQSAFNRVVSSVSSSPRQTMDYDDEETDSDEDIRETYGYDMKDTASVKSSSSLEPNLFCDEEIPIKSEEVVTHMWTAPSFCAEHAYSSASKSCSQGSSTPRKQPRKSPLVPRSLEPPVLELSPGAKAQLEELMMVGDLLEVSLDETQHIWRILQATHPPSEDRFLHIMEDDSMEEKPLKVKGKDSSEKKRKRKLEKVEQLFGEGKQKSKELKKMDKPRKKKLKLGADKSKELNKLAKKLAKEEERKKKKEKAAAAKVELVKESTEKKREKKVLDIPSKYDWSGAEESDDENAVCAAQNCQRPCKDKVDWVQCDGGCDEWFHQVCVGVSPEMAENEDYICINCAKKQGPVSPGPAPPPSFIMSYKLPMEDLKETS

SMILES: c1cc(N2CCC(N3CCCC3)CC2)ccc1CCCN1CCCC1
- IC50 [1]: > 30 µM
- IC50 [2]: 135 µM
- IC50 [3]: 0.07 µM
- IC50 (TP53-binding protein 1): > 30 µM
- IC50 [4]: > 30 µM
- IC50 (PHD finger protein 23): > 30 µM
- IC50 [5]: > 30 µM
- Kd [6]: 1.8 µM

SMILES: O=C(c1cncc(Br)c1)N1CCC(N2CCCC2)CC1
- IC50 [1]: > 30 µM
- IC50 [2]: > 300 µM
- IC50 [3]: 2.8 µM
- IC50 (TP53-binding protein 1): > 30 µM
- IC50 [4]: > 30 µM
- IC50 (PHD finger protein 23): > 30 µM
- IC50 [5]: > 30 µM

SMILES: c1cc(N2CCC(N3CCCC3)CC2)ccc1CCN1CC2(COC2)C1
- IC50 [1]: > 30 µM
- IC50 [2]: 247 µM
- IC50 [3]: 0.27 µM
- IC50 (TP53-binding protein 1): > 30 µM
- IC50 [4]: > 30 µM
- IC50 (PHD finger protein 23): > 30 µM
- IC50 [5]: > 30 µM

SMILES: c1cc(N2CCC(N3CCCC3)CC2)ccc1CCN1CCC1
- IC50 [1]: > 30 µM
- IC50 [2]: > 300 µM
- IC50 [3]: 0.048 µM
- IC50 (TP53-binding protein 1): > 30 µM
- IC50 [4]: > 30 µM
- IC50 (PHD finger protein 23): > 30 µM
- IC50 [5]: > 30 µM

SMILES: O=C(CCc1ccc(N2CCC(N3CCCC3)CC2)cc1)N1CCCC1
- IC50 [1]: > 30 µM
- IC50 [2]: > 300 µM
- IC50 [3]: 2.4 µM
- IC50 (TP53-binding protein 1): > 30 µM
- IC50 [4]: > 30 µM
- IC50 (PHD finger protein 23): > 30 µM
- IC50 [5]: > 30 µM
- Kd [6]: 38 µM

SMILES: c1cc(CN2CCCC2)cc(N2CCC(N3CCCC3)CC2)c1
- IC50 [1]: > 30 µM
- IC50 [2]: 78 µM
- IC50 [3]: 0.12 µM
- IC50 (TP53-binding protein 1): 19.4 µM
- IC50 [4]: > 30 µM
- IC50 (PHD finger protein 23): > 30 µM
- IC50 [5]: > 30 µM

SMILES: c1cc(N2CCC(N3CCCC3)CC2)ccc1CCN1CCCCCC1
- IC50 [1]: > 30 µM
- IC50 [2]: 249 µM
- IC50 [3]: 0.1 µM
- IC50 (TP53-binding protein 1): > 30 µM
- IC50 [4]: > 30 µM
- IC50 (PHD finger protein 23): > 30 µM
- IC50 [5]: > 30 µM

SMILES: c1cc(N2CCC(N3CCCC3)CC2)ccc1CCN1CCOCC1
- IC50 [1]: > 30 µM
- IC50 [2]: > 300 µM
- IC50 [3]: 0.85 µM
- IC50 (TP53-binding protein 1): > 30 µM
- IC50 [4]: > 30 µM
- IC50 (PHD finger protein 23): > 30 µM
- IC50 [5]: > 30 µM

SMILES: N#CC1CCN(CCc2ccc(N3CCC(N4CCCC4)CC3)cc2)C1 (centres undefined)
- IC50 [1]: > 30 µM
- IC50 [2]: > 300 µM
- IC50 [3]: 0.36 µM
- IC50 (TP53-binding protein 1): > 30 µM
- IC50 [4]: > 30 µM
- IC50 (PHD finger protein 23): > 30 µM
- IC50 [5]: > 30 µM

SMILES: c1cc(N2CCC(N3CCCC3)CC2)ccc1CN1CCCC1
- IC50 [1]: > 30 µM
- IC50 [2]: 157 µM
- IC50 [3]: 0.35 µM
- IC50 (TP53-binding protein 1): > 30 µM
- IC50 [4]: > 30 µM
- IC50 (PHD finger protein 23): > 30 µM
- IC50 [5]: > 30 µM
- Kd [6]: 1.4 µM

SMILES: c1cc(CCN2CCCC2)cc(N2CCC(N3CCCC3)CC2)c1
- IC50 [1]: > 30 µM
- IC50 [2]: 261 µM
- IC50 [3]: 0.12 µM
- IC50 (TP53-binding protein 1): > 30 µM
- IC50 [4]: > 30 µM
- IC50 (PHD finger protein 23): > 30 µM
- IC50 [5]: > 30 µM
- Kd [6]: 2.7 µM

SMILES: c1cc(N2CCC(N3CCCCC3)CC2)ccc1CCN1CCCC1
- IC50 [1]: > 30 µM
- IC50 [2]: 170 µM
- IC50 [3]: 0.58 µM
- IC50 (TP53-binding protein 1): > 30 µM
- IC50 [4]: > 30 µM
- IC50 (PHD finger protein 23): > 30 µM
- IC50 [5]: > 30 µM
- Kd [6]: 2.4 µM
